One test concerns the target UBC9 (SUMO E2 enzyme) (Homo sapiens, UniProt P63279). Nature of the test: reconstituted sumoylation cascade, electrophoretic mobility shift IC50. The test is classed as biochemical. The method in brief: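 Reconstituted cascade in 50 mM Tris pH 9.0 with 5 mM MgCl2 and 1 mM DTT. Contains SUMO E1 0.1 µM, His-tagged SUMO-1 1.4 µM, UBC9 0.25 µM and a 5-FAM-labelled peptide substrate at 1.0 µM. Started with ATP (final 2 mM), run with test compound at varying concentrations for 90 min at room temperature, then EDTA-quenched. Conversion read by microfluidic mobility shift. IC50 from the mean of three replicates.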
(In EMSA bound probe runs differently from free probe, usually more slowly.)

The target of test [1] is T1, SUMO-activating enzyme 1/2 (SAE 1/2, SUMO E1) (Homo sapiens, UniProt Q9UBT2).
T1 sequence (Q9UBT2 1-640): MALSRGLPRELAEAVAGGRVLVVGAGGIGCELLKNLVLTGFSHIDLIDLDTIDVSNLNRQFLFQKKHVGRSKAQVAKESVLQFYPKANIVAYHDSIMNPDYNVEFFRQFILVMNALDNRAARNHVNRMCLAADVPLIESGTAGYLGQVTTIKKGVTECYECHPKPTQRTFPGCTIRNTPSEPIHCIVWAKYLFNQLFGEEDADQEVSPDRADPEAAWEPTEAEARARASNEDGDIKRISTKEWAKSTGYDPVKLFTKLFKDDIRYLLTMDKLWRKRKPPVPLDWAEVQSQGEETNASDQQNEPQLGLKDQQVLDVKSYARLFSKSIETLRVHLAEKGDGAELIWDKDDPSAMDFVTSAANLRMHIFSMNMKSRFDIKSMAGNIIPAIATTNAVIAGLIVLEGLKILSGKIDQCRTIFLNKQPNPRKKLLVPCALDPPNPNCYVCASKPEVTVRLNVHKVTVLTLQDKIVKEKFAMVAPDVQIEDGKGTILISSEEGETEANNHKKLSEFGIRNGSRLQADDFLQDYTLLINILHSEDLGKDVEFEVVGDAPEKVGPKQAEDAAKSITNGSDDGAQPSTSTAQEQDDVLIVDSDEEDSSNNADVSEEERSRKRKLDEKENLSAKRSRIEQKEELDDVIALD
T1 sequence (Q9UBE0 1-346 partner): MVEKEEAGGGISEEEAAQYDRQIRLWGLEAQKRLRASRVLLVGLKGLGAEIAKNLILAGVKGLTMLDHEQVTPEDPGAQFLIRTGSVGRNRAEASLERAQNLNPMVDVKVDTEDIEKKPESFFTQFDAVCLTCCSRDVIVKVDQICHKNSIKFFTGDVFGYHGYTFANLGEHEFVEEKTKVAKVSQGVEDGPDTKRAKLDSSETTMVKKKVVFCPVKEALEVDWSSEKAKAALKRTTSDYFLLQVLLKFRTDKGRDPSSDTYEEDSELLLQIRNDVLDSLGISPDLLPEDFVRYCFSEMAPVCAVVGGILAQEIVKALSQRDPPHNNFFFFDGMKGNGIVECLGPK
Nature of the test: E1-SUMO-1 thioester formation gel assay with fluorescent SUMO-1. The format is biochemical.

By IC50 is commonly meant the concentration that inhibits the measured activity by half.

UBC9 (SUMO E2 enzyme), sequence (P63279 2-158): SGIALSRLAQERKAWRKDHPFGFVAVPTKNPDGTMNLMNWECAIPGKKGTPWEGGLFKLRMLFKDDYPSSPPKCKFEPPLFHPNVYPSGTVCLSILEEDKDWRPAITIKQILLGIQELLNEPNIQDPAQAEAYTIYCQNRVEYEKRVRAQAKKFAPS
UBC9 (SUMO E2 enzyme), sequence (P63165 2-97 partner): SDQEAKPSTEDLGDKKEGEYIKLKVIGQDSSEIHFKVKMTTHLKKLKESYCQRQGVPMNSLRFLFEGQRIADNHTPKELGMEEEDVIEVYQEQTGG

For the compound `O=c1cc(-c2ccc(O)c(O)c2O)oc2ccccc12` [2-D08, 2’,3’,4’-trihydroxyflavone], the concentration for half-maximal inhibition (IC50) at UBC9 (SUMO E2 enzyme) worked out at 6 ± 1.3 µM.
Regarding `CCCCCC/C=C\CCCCCCCc1cccc(O)c1C(=O)O` [ginkgolic acid], the half-maximal inhibitory concentration (IC50) in test [1] came out at 9.1 µM.
